According to ChEMBL document CHEMBL1145439, “Fluorine-18-labeled benzamide analogues for imaging the sigma2 receptor status of solid tumors with positron emission tomography” (J Med Chem, 2007):

Columns and labels:
Lung [1] = assay: Biodistribution in lung of mouse EMT6 tumor bearing BALB/c mouse at 10 to 20 uCi after 5 mins; assay type: ADME, organism-based; conditions: in vivo
Summary of the method: (§1)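 EMT-6 cells (5×10^5 in 100 µL PBS) implanted s.c. in scapular region of female Balb/c mice (~2 months, 17-22 g); studied 7-10 days later at ~0.2 cm3 tumor. 18F tracer 10-20 µCi in 100-150 µL saline via tail vein; ≥4 mice per time point; tissue removed at sacrifice, weighed, gamma-counted; %ID/g calculated.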

Liver [2] = assay: Biodistribution in liver of mouse EMT6 tumor bearing BALB/c mouse at 10 to 20 uCi after 5 mins; assay type: ADME, organism-based; conditions: in vivo; summary of the method: as §1
Kidney [3] = assay: Biodistribution in kidney of mouse EMT6 tumor bearing BALB/c mouse at 10 to 20 uCi after 5 mins; assay type: ADME, organism-based; conditions: in vivo; summary of the method: as §1
Brain [4] = assay: Biodistribution in brain of EMT6 tumor bearing BALB/c mouse at 10 to 20 uCi after 5 mins; assay type: ADME, organism-based; conditions: in vivo; summary of the method: as §1
Kidney [5] = assay: Biodistribution in kidney of mouse EMT6 tumor bearing BALB/c mouse at 10 to 20 uCi after 60 mins; assay type: ADME, organism-based; conditions: in vivo, 1 h; summary of the method: as §1
Blood [6] = assay: Biodistribution in blood of mouse EMT6 tumor bearing BALB/c mouse at 10 to 20 uCi after 30 mins; assay type: ADME, organism-based; conditions: in vivo, 0.5 h; summary of the method: as §1
[7] = Tumor to muscle ratio of the drug in mouse EMT6 tumor bearing BALB/c mouse at 10 to 20 uCi after 2 hrs; assay type: ADME, tissue-based, Muscle tissue
Summary of the method: (§2)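 Tumor-bearing female Balb/c mice (EMT-6 s.c. allograft, ~0.2 cm3) given 10-20 µCi 18F tracer in saline i.v. via tail vein; ≥4 per group; killed 120 min later. Tissues weighed and gamma-counted; ratio = tumor %ID/g divided by that organ's %ID/g.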

Adipose tissue [8] = assay: Biodistribution in fat of mouse EMT6 tumor bearing BALB/c mouse at 10 to 20 uCi after 120 mins; assay type: ADME, organism-based; conditions: in vivo, 2 h; summary of the method: as §1
Brain [9] = assay: Biodistribution in brain of EMT6 tumor bearing BALB/c mouse at 10 to 20 uCi after 30 mins; assay type: ADME, organism-based; conditions: in vivo, 0.5 h; summary of the method: as §1
Kidney [10] = assay: Biodistribution in kidney of mouse EMT6 tumor bearing BALB/c mouse at 10 to 20 uCi after 30 mins; assay type: ADME, organism-based; conditions: in vivo, 0.5 h; summary of the method: as §1
Blood [11] = assay: Biodistribution in blood of mouse EMT6 tumor bearing BALB/c mouse at 10 to 20 uCi after 5 mins; assay type: ADME, organism-based; conditions: in vivo; summary of the method: as §1
[12] = Tumor to fat ratio of the drug in mouse EMT6 tumor bearing BALB/c mouse at 10 to 20 uCi after 2 hrs; assay type: ADME; summary of the method: as §2
Heart [13] = assay: Biodistribution in heart of mouse EMT6 tumor bearing BALB/c mouse at 10 to 20 uCi after 5 mins; assay type: ADME, organism-based; conditions: in vivo; summary of the method: as §1
[14] = Decrease in tumor to fat ratio of the drug in mouse EMT6 tumor bearing BALB/c mouse after 1 hr in presence of YUN-143; assay type: ADME; set-up: scale not given: the % may be the effect or the level left
Summary of the method: (§3)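 Blocking: 18F tracer coinjected i.v. with 1 mg/kg cold YUN-143 (σ1/σ2 ligand) into EMT-6 tumor-bearing female Balb/c mice; sacrificed at 60 min; tumor/muscle and tumor/fat ratios from %ID/g of gamma-counted tissues.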

EMT6 [15] = assay: Biodistribution in tumor of mouse EMT6 tumor bearing BALB/c mouse at 10 to 20 uCi after 5 mins; assay type: ADME, organism-based; conditions: emt6, 5 min; summary of the method: as §1
Lung [16] = assay: Biodistribution in lung of mouse EMT6 tumor bearing BALB/c mouse at 10 to 20 uCi after 30 mins; assay type: ADME, organism-based; conditions: in vivo, 0.5 h; summary of the method: as §1
Brain [17] = assay: Biodistribution in brain of mouse EMT6 tumor bearing BALB/c mouse at 10 to 20 uCi after 120 mins; assay type: ADME, organism-based; conditions: in vivo, 2 h; summary of the method: as §1
Muscle tissue [18] = assay: Biodistribution in muscle of mouse EMT6 tumor bearing BALB/c mouse at 10 to 20 uCi after 120 mins; assay type: ADME, organism-based; conditions: in vivo, 2 h; summary of the method: as §1
Lung [19] = assay: Biodistribution in lung of mouse EMT6 tumor bearing BALB/c mouse at 10 to 20 uCi after 60 mins; assay type: ADME, organism-based; conditions: in vivo, 1 h; summary of the method: as §1
Muscle tissue [20] = assay: Biodistribution in muscle of mouse EMT6 tumor bearing BALB/c mouse at 10 to 20 uCi after 30 mins; assay type: ADME, organism-based; conditions: in vivo, 0.5 h; summary of the method: as §1
Heart [21] = assay: Biodistribution in heart of mouse EMT6 tumor bearing BALB/c mouse at 10 to 20 uCi after 60 mins; assay type: ADME, organism-based; conditions: in vivo, 1 h; summary of the method: as §1
Adipose tissue [22] = assay: Biodistribution in fat of mouse EMT6 tumor bearing BALB/c mouse at 10 to 20 uCi after 60 mins; assay type: ADME, organism-based; conditions: in vivo, 1 h; summary of the method: as §1
Adipose tissue [23] = assay: Biodistribution in fat of mouse EMT6 tumor bearing BALB/c mouse at 10 to 20 uCi after 30 mins; assay type: ADME, organism-based; conditions: in vivo, 0.5 h; summary of the method: as §1
[24] = Decrease in tumor to muscle ratio of the drug in mouse EMT6 tumor bearing BALB/c mouse after 1 hr in presence of YUN-143; assay type: ADME; set-up: scale not given: the % may be the effect or the level left; summary of the method: as §3
Blood [25] = assay: Biodistribution in blood of mouse EMT6 tumor bearing BALB/c mouse at 10 to 20 uCi after 120 mins; assay type: ADME, organism-based; conditions: in vivo, 2 h; summary of the method: as §1
Bone [26] = assay: Biodistribution in bone of mouse EMT6 tumor bearing BALB/c mouse at 10 to 20 uCi after 120 mins; assay type: ADME, organism-based, Bone element; conditions: in vivo, 2 h; summary of the method: as §1
Blood [27] = assay: Biodistribution in blood of mouse EMT6 tumor bearing BALB/c mouse at 10 to 20 uCi after 60 mins; assay type: ADME, organism-based; conditions: in vivo, 1 h; summary of the method: as §1
Bone [28] = assay: Biodistribution in bone of mouse EMT6 tumor bearing BALB/c mouse at 10 to 20 uCi after 60 mins; assay type: ADME, organism-based, Bone element; conditions: in vivo, 1 h; summary of the method: as §1
Kidney [29] = assay: Biodistribution in kidney of mouse EMT6 tumor bearing BALB/c mouse at 10 to 20 uCi after 120 mins; assay type: ADME, organism-based; conditions: in vivo, 2 h; summary of the method: as §1
EMT6 [30] = assay: Biodistribution in tumor of mouse EMT6 tumor bearing BALB/c mouse at 10 to 20 uCi after 60 mins; assay type: ADME, organism-based; conditions: emt6, 1 h; summary of the method: as §1
Heart [31] = assay: Biodistribution in heart of EMT6 tumor bearing BALB/c mouse at 10 to 20 uCi after 120 mins; assay type: ADME, organism-based; conditions: in vivo, 2 h; summary of the method: as §1
Muscle tissue [32] = assay: Biodistribution in muscle of mouse EMT6 tumor bearing BALB/c mouse at 10 to 20 uCi after 60 mins; assay type: ADME, organism-based; conditions: in vivo, 1 h; summary of the method: as §1
Muscle tissue [33] = assay: Biodistribution in muscle of EMT6 tumor bearing BALB/c mouse at 10 to 20 uCi after 5 mins; assay type: ADME, organism-based; conditions: in vivo; summary of the method: as §1
Brain [34] = assay: Biodistribution in brain of EMT6 tumor bearing BALB/c mouse at 10 to 20 uCi after 60 mins; assay type: ADME, organism-based; conditions: in vivo, 1 h; summary of the method: as §1
Heart [35] = assay: Biodistribution in heart of mouse EMT6 tumor bearing BALB/c mouse at 10 to 20 uCi after 30 mins; assay type: ADME, organism-based; conditions: in vivo, 0.5 h; summary of the method: as §1
Bone [36] = assay: Biodistribution in bone of mouse EMT6 tumor bearing BALB/c mouse at 10 to 20 uCi after 30 mins; assay type: ADME, organism-based, Bone element; conditions: in vivo, 0.5 h; summary of the method: as §1
Lung [37] = assay: Biodistribution in lung of mouse EMT6 tumor bearing BALB/c mouse at 10 to 20 uCi after 120 mins; assay type: ADME, organism-based; conditions: in vivo, 2 h; summary of the method: as §1
Liver [38] = assay: Biodistribution in liver of mouse EMT6 tumor bearing BALB/c mouse at 10 to 20 uCi after 30 mins; assay type: ADME, organism-based; conditions: in vivo, 0.5 h; summary of the method: as §1
Bone [39] = assay: Biodistribution in bone of mouse EMT6 tumor bearing BALB/c mouse at 10 to 20 uCi after 5 mins; assay type: ADME, organism-based, Bone element; conditions: in vivo; summary of the method: as §1
Liver [40] = assay: Biodistribution in liver of mouse EMT6 tumor bearing BALB/c mouse at 10 to 20 uCi after 60 mins; assay type: ADME, organism-based; conditions: in vivo, 1 h; summary of the method: as §1
EMT6 [41] = assay: Biodistribution in tumor of EMT6 tumor bearing BALB/c mouse 10 to 20 uCi after 30 mins; assay type: ADME, organism-based; conditions: emt6, 0.5 h; summary of the method: as §1
Liver [42] = assay: Biodistribution in liver of mouse EMT6 tumor bearing BALB/c mouse at 10 to 20 uCi after 120 mins; assay type: ADME, organism-based; conditions: in vivo, 2 h; summary of the method: as §1
EMT6 [43] = assay: Biodistribution in tumor of mouse EMT6 tumor bearing BALB/c mouse at 10 to 20 uCi after 120 mins; assay type: ADME, organism-based; conditions: emt6, 2 h; summary of the method: as §1
Adipose tissue [44] = assay: Biodistribution in fat of mouse EMT6 tumor bearing BALB/c mouse at 10 to 20 uCi after 5 mins; assay type: ADME, organism-based; conditions: in vivo; summary of the method: as §1

Drug uptake (Lung [1]): 18.47 % ID/g | Drug uptake (Liver [2]): 15.21 % ID/g | Drug uptake (Kidney [3]): 19.98 % ID/g | Drug uptake (Brain [4]): 0.71 % ID/g | Drug uptake (Kidney [5]): 3.5 % ID/g | Drug uptake (Blood [6]): 1.23 % ID/g | Ratio [7]: 8 | Drug uptake (Adipose tissue [8]): 0.17 % ID/g | Drug uptake (Brain [9]): 0.27 % ID/g | Drug uptake (Kidney [10]): 7.73 % ID/g | Drug uptake (Blood [11]): 1.82 % ID/g | Ratio [12]: 7 | Drug uptake (Heart [13]): 5.6 % ID/g | Activity [14]: 50% | Drug uptake (EMT6 [15]): 3.05 % ID/g | Drug uptake (Lung [16]): 3.75 % ID/g | Drug uptake (Brain [17]): 0.08 % ID/g | Drug uptake (Muscle tissue [18]): 0.15 % ID/g | Drug uptake (Lung [19]): 1.51 % ID/g | Drug uptake (Muscle tissue [20]): 0.73 % ID/g | Drug uptake (Heart [21]): 0.69 % ID/g | Drug uptake (Adipose tissue [22]): 0.47 % ID/g | Drug uptake (Adipose tissue [23]): 1.36 % ID/g | Activity [24]: 50% | Drug uptake (Blood [25]): 0.28 % ID/g | Drug uptake (Bone [26]): 0.59 % ID/g | Drug uptake (Blood [27]): 0.65 % ID/g | Drug uptake (Bone [28]): 0.93 % ID/g | Drug uptake (Kidney [29]): 1.34 % ID/g | Drug uptake (EMT6 [30]): 2.15 % ID/g | Drug uptake (Heart [31]): 0.39 % ID/g | Drug uptake (Muscle tissue [32]): 0.4 % ID/g | Drug uptake (Muscle tissue [33]): 2.5 % ID/g | Drug uptake (Brain [34]): 0.14 % ID/g | Drug uptake (Heart [35]): 1.54 % ID/g | Drug uptake (Bone [36]): 2.01 % ID/g | Drug uptake (Lung [37]): 0.74 % ID/g | Drug uptake (Liver [38]): 10.73 % ID/g | Drug uptake (Bone [39]): 2.23 % ID/g | Drug uptake (Liver [40]): 5.57 % ID/g | Drug uptake (EMT6 [41]): 3.11 % ID/g | Drug uptake (Liver [42]): 2.61 % ID/g | Drug uptake (EMT6 [43]): 1.15 % ID/g | Drug uptake (Adipose tissue [44]): 4.13 % ID/g
SMILES: COc1cc2c(cc1OC)CN(CCCCNC(=O)c1cc(I)cc(OC)c1OCC[18F])CC2
